Each block holds one compound with its values, some of them ahead of it.
Legend:
[1] = biological target: T1, UDP-glucuronosyltransferase 2B7 (Homo sapiens, UniProt P16662); assay: Drug metabolism in human kidney microsomes assessed as UGT2B7-mediated tacrolimus glucuronide formation at 200 uM after 16 hrs by LC-MS analysis; type: ADME
T1 sequence (P16662 whole entry): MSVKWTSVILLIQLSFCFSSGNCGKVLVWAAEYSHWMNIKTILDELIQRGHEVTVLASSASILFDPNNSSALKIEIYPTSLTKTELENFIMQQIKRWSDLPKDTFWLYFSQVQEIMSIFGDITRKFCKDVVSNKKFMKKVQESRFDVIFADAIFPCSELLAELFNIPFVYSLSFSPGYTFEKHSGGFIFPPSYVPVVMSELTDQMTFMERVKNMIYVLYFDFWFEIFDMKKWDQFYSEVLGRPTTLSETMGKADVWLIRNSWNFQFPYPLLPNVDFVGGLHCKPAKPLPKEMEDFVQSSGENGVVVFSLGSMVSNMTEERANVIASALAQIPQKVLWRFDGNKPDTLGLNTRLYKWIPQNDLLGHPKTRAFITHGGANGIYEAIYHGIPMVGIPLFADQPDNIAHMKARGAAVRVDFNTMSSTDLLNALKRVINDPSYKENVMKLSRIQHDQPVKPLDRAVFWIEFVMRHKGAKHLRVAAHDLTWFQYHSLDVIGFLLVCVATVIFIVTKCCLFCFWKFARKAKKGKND
In short: (§1)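 Microsomes from human liver, kidney and intestine, or from HEK293 cells overexpressing individual UGT1A or UGT2B enzymes, were prepared by differential centrifugation. They were incubated 16 h at 37°C with 200 μM tacrolimus. Tacrolimus glucuronide was detected by LC-MS/MS (C8 column, ammonium acetate/acetic acid–methanol gradient, positive electrospray), with CsA d4 as a marker.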

[2] = biological target: UDP-glucuronosyltransferase 1A4 (Homo sapiens, UniProt P22310, P24T); assay: Activity of UGT1A4*2 mutant (unknown origin) overexpressed in HEK293 cells assessed as enzyme-mediated glucuronidation at 25 to 750 uM after 1 hr by Eadie-Hofstee plot analysis; type: ADME, cell-based; conditions: hek293, 1 h
Sequence of UDP-glucuronosyltransferase 1A4 (Homo sapiens, UniProt P22310, P24T) (P22310 whole entry P24T): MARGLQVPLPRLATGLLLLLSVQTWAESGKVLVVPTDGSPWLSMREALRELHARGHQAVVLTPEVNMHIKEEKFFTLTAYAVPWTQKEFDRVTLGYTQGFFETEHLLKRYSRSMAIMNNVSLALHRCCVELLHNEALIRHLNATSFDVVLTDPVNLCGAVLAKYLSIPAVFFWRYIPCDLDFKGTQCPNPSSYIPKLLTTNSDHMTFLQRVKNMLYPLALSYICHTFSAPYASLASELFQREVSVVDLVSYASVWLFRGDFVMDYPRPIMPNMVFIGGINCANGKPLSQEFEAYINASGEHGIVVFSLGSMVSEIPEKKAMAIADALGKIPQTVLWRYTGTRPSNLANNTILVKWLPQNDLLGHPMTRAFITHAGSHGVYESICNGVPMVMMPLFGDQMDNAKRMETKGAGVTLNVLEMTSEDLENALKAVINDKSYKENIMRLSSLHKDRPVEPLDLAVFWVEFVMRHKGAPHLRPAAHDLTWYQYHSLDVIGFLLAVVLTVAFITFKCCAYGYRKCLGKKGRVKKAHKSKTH
In short: (§2)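 Tacrolimus at 25–750 μM was incubated 1 h and glucuronide was measured by LC-MS/MS. A kinetic model was fitted, and Vmax was adjusted for UGT1A4 protein content. Data are mean ± SD of triplicates from three independent experiments.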

[3] = Drug metabolism in human intestine assessed as glucuronidation after 1 hr by Eadie-Hofstee plot analysis; type: ADME, tissue-based
In short: (§3)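 Pooled human intestine microsomes were incubated 1 h with tacrolimus at 25–750 μM. Glucuronide formation was measured by LC-MS/MS, and kinetic parameters came from a selected enzyme kinetic model fit. Data are mean ± SD of triplicate determinations from three independent experiments.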

[4] = system: Liver microsome; assay: Drug metabolism in human liver microsomes assessed as glucuronidation at 200 uM after 16 hrs by LC-MS analysis; type: ADME; in short: as §1
[5] = system: UGT1A4*4; assay: Activity of UGT1A4*4 mutant (unknown origin) overexpressed in HEK293 cells assessed as enzyme-mediated glucuronidation after 1 hr by Eadie-Hofstee plot analysis; type: ADME, cell-based; conditions: human, HEK293 cells overexpressing UGT1A4*4; in short: as §2
[6] = system: UGT1A4*1; assay: Activity of UGT1A4*1 mutant (unknown origin) overexpressed in HEK293 cells assessed as enzyme-mediated glucuronidation after 1 hr by Eadie-Hofstee plot analysis; type: ADME, cell-based; conditions: human, HEK293 cells overexpressing UGT1A4*1; in short: as §2
[7] = Drug metabolism in human intestine assessed as glucuronidation at 25 to 750 uM after 1 hr by Eadie-Hofstee plot analysis; type: ADME, tissue-based; in short: as §3
[8] = Activity of UGT1A4*1 mutant (unknown origin) overexpressed in HEK293 cells assessed as enzyme-mediated glucuronidation at 25 to 750 uM after 1 hr by Eadie-Hofstee plot analysis; type: ADME, cell-based; conditions: human, hek293, 1 h; in short: as §2
[9] = biological target: T2, UDP-glucuronosyltransferase 1A4 (Homo sapiens, UniProt P22310); assay: Activity at human recombinant UGT1A4 assessed as enzyme-mediated tacrolimus glucuronide formation at 200 uM after 16 hrs by LC-MS analysis; type: ADME; in short: as §1
T2 sequence (P22310 whole entry): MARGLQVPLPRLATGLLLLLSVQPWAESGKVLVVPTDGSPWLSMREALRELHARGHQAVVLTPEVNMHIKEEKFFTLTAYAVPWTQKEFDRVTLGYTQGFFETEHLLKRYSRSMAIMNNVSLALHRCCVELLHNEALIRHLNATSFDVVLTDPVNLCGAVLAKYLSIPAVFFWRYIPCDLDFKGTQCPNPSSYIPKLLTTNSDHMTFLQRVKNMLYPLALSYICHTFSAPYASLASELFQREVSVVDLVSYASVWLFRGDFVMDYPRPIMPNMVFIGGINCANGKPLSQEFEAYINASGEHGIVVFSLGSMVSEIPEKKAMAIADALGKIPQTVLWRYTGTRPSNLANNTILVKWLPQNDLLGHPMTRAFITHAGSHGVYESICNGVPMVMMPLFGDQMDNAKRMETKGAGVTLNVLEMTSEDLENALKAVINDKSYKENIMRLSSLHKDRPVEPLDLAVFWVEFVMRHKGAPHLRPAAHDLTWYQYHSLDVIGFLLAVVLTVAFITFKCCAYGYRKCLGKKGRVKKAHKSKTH

[10] = biological target: UDP-glucuronosyltransferase 1A4 (Homo sapiens, UniProt P22310, L48V); assay: Activity of UGT1A4*3 mutant (unknown origin) overexpressed in HEK293 cells assessed as enzyme-mediated glucuronidation at 25 to 750 uM after 1 hr by Eadie-Hofstee plot analysis; type: ADME, cell-based; conditions: hek293, 1 h; in short: as §2
Sequence of UDP-glucuronosyltransferase 1A4 (Homo sapiens, UniProt P22310, L48V) (P22310 29-534 L48V limits assumed): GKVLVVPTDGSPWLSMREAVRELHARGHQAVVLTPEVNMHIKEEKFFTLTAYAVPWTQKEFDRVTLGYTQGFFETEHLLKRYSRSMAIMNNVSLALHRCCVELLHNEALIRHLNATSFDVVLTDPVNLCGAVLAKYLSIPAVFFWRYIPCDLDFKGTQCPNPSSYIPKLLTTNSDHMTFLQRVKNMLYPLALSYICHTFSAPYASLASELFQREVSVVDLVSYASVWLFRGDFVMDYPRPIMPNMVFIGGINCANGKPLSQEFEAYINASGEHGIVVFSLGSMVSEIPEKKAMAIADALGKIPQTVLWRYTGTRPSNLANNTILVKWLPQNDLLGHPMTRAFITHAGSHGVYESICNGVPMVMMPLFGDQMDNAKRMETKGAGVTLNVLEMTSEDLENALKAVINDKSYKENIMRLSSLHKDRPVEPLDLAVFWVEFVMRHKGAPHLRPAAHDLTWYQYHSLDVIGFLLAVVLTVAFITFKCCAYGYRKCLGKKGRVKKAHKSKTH

[11] = Drug metabolism in human intestine microsomes assessed as glucuronidation at 200 uM after 16 hrs by LC-MS analysis; type: ADME; in short: as §1
[12] = Activity of UGT1A4*4 mutant (unknown origin) overexpressed in HEK293 cells assessed as enzyme-mediated glucuronidation at 25 to 750 uM after 1 hr by Eadie-Hofstee plot analysis; type: ADME, cell-based; conditions: human, hek293, 1 h; in short: as §2
[13] = system: C=CC[C@@H]1/C=C(\C)C[C@H](C)C[C@H](OC)[C@H]2O[C@@](O)(C(=O)C(=O)N3CCCC[C@H]3C(=O)O[C@H](/C(C)=C/[C@@H]3CC[C@@H](O)[C@H](OC)C3)[C@H](C)[C@@H](O)CC1=O)[C@H](C)C[C@@H]2OC; assay: Activity of UGT1A4*3 mutant (unknown origin) overexpressed in HEK293 cells assessed as enzyme-mediated glucuronidation after 1 hr by Eadie-Hofstee plot analysis; type: ADME, cell-based, Homo sapiens; in short: as §2
[14] = system: C=CC[C@@H]1/C=C(\C)C[C@H](C)C[C@H](OC)[C@H]2O[C@@](O)(C(=O)C(=O)N3CCCC[C@H]3C(=O)O[C@H](/C(C)=C/[C@@H]3CC[C@@H](O)[C@H](OC)C3)[C@H](C)[C@@H](O)CC1=O)[C@H](C)C[C@@H]2OC; assay: Activity of UGT1A4*2 mutant (unknown origin) overexpressed in HEK293 cells assessed as enzyme-mediated glucuronidation after 1 hr by Eadie-Hofstee plot analysis; type: ADME, cell-based, Homo sapiens; in short: as §2

Drug metabolism [1]: metabolite_not_detected
Vmax [2]: 1.65 area/min/mg
Km at 1 h [3]: 51.8 µM
Drug metabolism [4]: metabolite_detected
Km at 1 h [5]: 101 µM
Km at 1 h [6]: 91 µM
Vmax [7]: 0.04 area/min/mg
Vmax [8]: 1.65 area/min/mg
Drug metabolism [9]: metabolite_detected
Vmax [10]: 2.23 area/min/mg
Drug metabolism [11]: metabolite_detected
Vmax [12]: 3.14 area/min/mg
Compound: C=CC[C@@H]1/C=C(\C)C[C@H](C)C[C@H](OC)[C@H]2O[C@@](O)(C(=O)C(=O)N3CCCC[C@H]3C(=O)O[C@H](/C(C)=C/[C@@H]3CC[C@@H](O)[C@H](OC)C3)[C@H](C)[C@@H](O)CC1=O)[C@H](C)C[C@@H]2OC [TACROLIMUS ANHYDROUS]

Compound: UDP-glucuronosyltransferase 1A4 (Homo sapiens; L48V)
Km [13]: 126 µM

Compound: UDP-glucuronosyltransferase 1A4 (Homo sapiens; P24T)
Km [14]: 114 µM

Reference: ChEMBL document CHEMBL3526068, “In vitro investigation of human UDP-glucuronosyltransferase isoforms responsible for tacrolimus glucuronidation: predominant contribution of UGT1A4” (Drug Metab Dispos, 2011)
